# Data as given in ChEMBL document CHEMBL5058577, “EUbOPEN Chemogenomics Library 2 (Multiplex)” (2022).
# Tested on: HEK-293T
# Experiment: Multiplex assay against HEK293T
# Assay type: toxicity, cell-based
# Details: human
# Summary of the method: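 Four dyes were applied at seeding to live cells: Hoechst33342, BioTracker Green Microtubule Cytoskeleton Dye, MitoTracker Red and Annexin V Alexa Fluor 680. Imaging after compound addition used a CQ1 microscope at 37°C and 5% CO2. CellPathfinder machine-learning gating then sorted cells into Hoechst high-intensity objects or normal cells, normal cells into healthy, pyknosed or fragmented nuclei, and pyknosed cells into mitotic or apoptotic, with tubulin, mitochondrial-mass and membrane-permeability phenotypes given as per cents of healthy-nucleus cells.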
# [1] = 12 h, 1 µM, compound concentration 1 uM, replicate 1
# [2] = 12 h, 1 µM, compound concentration 1 uM, replicate 2
# [3] = 12 h, 10 µM, compound concentration 10 uM, replicate 1
# [4] = 12 h, 10 µM, compound concentration 10 uM, replicate 2
# [5] = 24 h, 1 µM, compound concentration 1 uM, replicate 1
# [6] = 24 h, 1 µM, compound concentration 1 uM, replicate 2
# [7] = 24 h, 10 µM, compound concentration 10 uM, replicate 1
# [8] = 24 h, 10 µM, compound concentration 10 uM, replicate 2
# [9] = 48 h, 1 µM, compound concentration 1 uM, replicate 1
# [10] = 48 h, 1 µM, compound concentration 1 uM, replicate 2
# [11] = 48 h, 10 µM, compound concentration 10 uM, replicate 1
# [12] = 48 h, 10 µM, compound concentration 10 uM, replicate 2
structure (smiles),measurement,setting,value
COc1cc2nc(N3CCN(C(=O)c4ccco4)CC3)nc(N)c2cc1OC.Cl [PRAZOSIN HYDROCHLORIDE],Population Apoptotic (%),[1],32%
same,Population Fragmented Nuclei (%),[1],10%
same,Population Healthy Nuclei (%),[1],77%
same,Population Hoechst High Intensity Objects (%),[1],6%
same,Population Membrane Permeable-Phenotype (%),[1],0%
same,Population Mitochondria Different-Phenotype (%),[1],35%
same,Population Mitotic Cells (%),[1],67%
same,Population Normal (%),[1],93%
same,Population Pyknosed Nuclei (%),[1],11%
same,Population Tubulin-Different-Phenotype (%),[1],23%
same,Total Cell Count,[1],448
same,Population Apoptotic (%),[2],56%
same,Population Fragmented Nuclei (%),[2],6%
same,Population Mitochondria Different-Phenotype (%),[2],66%
same,Population Mitotic Cells (%),[2],43%
same,Population Pyknosed Nuclei (%),[2],16%
same,Population Tubulin-Different-Phenotype (%),[2],22%
same,Total Cell Count,[2],290
same,Population Apoptotic (%),[3],38%
same,Population Fragmented Nuclei (%),[3],9%
same,Population Healthy Nuclei (%),[3],75%
same,Population Hoechst High Intensity Objects (%),[3],10%
same,Population Membrane Permeable-Phenotype (%),[3],0%
same,Population Mitochondria Different-Phenotype (%),[3],62%
same,Population Mitotic Cells (%),[3],61%
same,Population Normal (%),[3],89%
same,Population Pyknosed Nuclei (%),[3],14%
same,Population Tubulin-Different-Phenotype (%),[3],45%
same,Total Cell Count,[3],348
same,Population Apoptotic (%),[4],55%
same,Population Fragmented Nuclei (%),[4],5%
same,Population Healthy Nuclei (%),[4],77%
same,Population Hoechst High Intensity Objects (%),[4],9%
same,Population Mitochondria Different-Phenotype (%),[4],61%
same,Population Mitotic Cells (%),[4],44%
same,Population Normal (%),[4],90%
same,Population Pyknosed Nuclei (%),[4],16%
same,Population Tubulin-Different-Phenotype (%),[4],25%
same,Total Cell Count,[4],404
same,Population Apoptotic (%),[5],38%
same,Population Fragmented Nuclei (%),[5],9%
same,Population Healthy Nuclei (%),[5],82%
same,Population Hoechst High Intensity Objects (%),[5],3%
same,Population Membrane Permeable-Phenotype (%),[5],0%
same,Population Mitochondria Different-Phenotype (%),[5],25%
same,Population Mitotic Cells (%),[5],61%
same,Population Normal (%),[5],96%
same,Population Pyknosed Nuclei (%),[5],7%
same,Population Tubulin-Different-Phenotype (%),[5],10%
same,Total Cell Count,[5],660
same,Population Apoptotic (%),[6],51%
same,Population Healthy Nuclei (%),[6],80%
same,Population Hoechst High Intensity Objects (%),[6],5%
same,Population Mitochondria Different-Phenotype (%),[6],45%
same,Population Mitotic Cells (%),[6],48%
same,Population Normal (%),[6],94%
same,Population Pyknosed Nuclei (%),[6],10%
same,Population Tubulin-Different-Phenotype (%),[6],16%
same,Total Cell Count,[6],364
same,Population Apoptotic (%),[7],50%
same,Population Fragmented Nuclei (%),[7],12%
same,Population Healthy Nuclei (%),[7],77%
same,Population Hoechst High Intensity Objects (%),[7],5%
same,Population Membrane Permeable-Phenotype (%),[7],0%
same,Population Mitochondria Different-Phenotype (%),[7],40%
same,Population Mitotic Cells (%),[7],50%
same,Population Normal (%),[7],94%
same,Population Pyknosed Nuclei (%),[7],9%
same,Population Tubulin-Different-Phenotype (%),[7],32%
same,Total Cell Count,[7],463
same,Population Apoptotic (%),[8],54%
same,Population Fragmented Nuclei (%),[8],11%
same,Population Healthy Nuclei (%),[8],78%
same,Population Membrane Permeable-Phenotype (%),[8],1%
same,Population Mitochondria Different-Phenotype (%),[8],42%
same,Population Mitotic Cells (%),[8],45%
same,Population Pyknosed Nuclei (%),[8],10%
same,Population Tubulin-Different-Phenotype (%),[8],20%
same,Total Cell Count,[8],534
same,Population Apoptotic (%),[9],36%
same,Population Fragmented Nuclei (%),[9],17%
same,Population Healthy Nuclei (%),[9],76%
same,Population Hoechst High Intensity Objects (%),[9],1%
same,Population Membrane Permeable-Phenotype (%),[9],1%
same,Population Mitochondria Different-Phenotype (%),[9],16%
same,Population Mitotic Cells (%),[9],63%
same,Population Normal (%),[9],98%
same,Population Pyknosed Nuclei (%),[9],5%
same,Population Tubulin-Different-Phenotype (%),[9],8%
same,Total Cell Count,[9],1114
same,Population Apoptotic (%),[10],38%
same,Population Fragmented Nuclei (%),[10],16%
same,Population Hoechst High Intensity Objects (%),[10],2%
same,Population Membrane Permeable-Phenotype (%),[10],0%
same,Population Mitochondria Different-Phenotype (%),[10],23%
same,Population Mitotic Cells (%),[10],61%
same,Population Normal (%),[10],97%
same,Population Pyknosed Nuclei (%),[10],6%
same,Population Tubulin-Different-Phenotype (%),[10],9%
same,Total Cell Count,[10],636
same,Population Apoptotic (%),[11],33%
same,Population Fragmented Nuclei (%),[11],17%
same,Population Healthy Nuclei (%),[11],75%
same,Population Hoechst High Intensity Objects (%),[11],4%
same,Population Membrane Permeable-Phenotype (%),[11],2%
same,Population Mitochondria Different-Phenotype (%),[11],32%
same,Population Mitotic Cells (%),[11],66%
same,Population Normal (%),[11],95%
same,Population Pyknosed Nuclei (%),[11],7%
same,Population Tubulin-Different-Phenotype (%),[11],17%
same,Total Cell Count,[11],693
same,Population Apoptotic (%),[12],23%
same,Population Fragmented Nuclei (%),[12],14%
same,Population Healthy Nuclei (%),[12],78%
same,Population Membrane Permeable-Phenotype (%),[12],1%
same,Population Mitochondria Different-Phenotype (%),[12],21%
same,Population Mitotic Cells (%),[12],76%
same,Population Tubulin-Different-Phenotype (%),[12],11%
same,Total Cell Count,[12],778
